Shown are actives, neighbours in structure and some others; about 8.7% of the full set was active somewhere.
Ecoli WT expand = growth inhibitors of E. coli BW25113 wild type; growth inhibition, % at 100 µM; 98,000 tested, 0.15% active; OD600 absorbance;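 active means growth inhibition above about 50% at one test dose, limit read from the data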;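 further: growth measured after 20 h incubation at 37 °C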
Ecoli tolC = E. coli tolC mutant growth inhibition | E. coli BW25113 tolC mutant growth, OD615 | growth inhibition, % at 10 µM (by protocol) | 65,000 tested, 2.2% active;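 active means growth inhibition at or above a cutoff equal to the mean over every tested compound plus 3 SD, cut at about 60% in these data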;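 further: growth measured after 20 h incubation at 37 °C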
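Test system: E. coli BW25113 ΔtolC::kan bacteria; incubation: 37 °C, 20 h exposure; medium: LB broth supplemented with 50 µg/mL kanamycin; read-out basis: percent growth inhibition; signal: A615 absorbance measurement; compound: 10 µM final, single dose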
Cav32 inh = blocks human Cav3.2 T-type calcium channel. O95180. Cav3.2-expressing cells, Fluo-4 calcium fluorescence FDSS; hits give low values. B-score at 10 µM. 100,000 tested, 4% active. AID 449739;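 active means single-dose well whose peak fluorescence ratio is a statistical outlier from its plate by either plate-standardised score or position-corrected B-score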
PTK2B oligo ant = Pyk2 (human) oligomerization antagonism. Q14289. Q293 cells, Pyk2 FERM NanoBiT luminescence; hits give low values. z-score (the deposit names both 25 µM and 10 µM). 99,000 tested, 0.83% active. AID 1347419;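 active means Z-score of -3 or lower, scaled per plate to the spread of control and sample wells; inactive means z-score above -3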;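 further: negative z-score means lost luminescence so less FERM oligomerization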
Target sequence (Q14289 whole entry, looked up): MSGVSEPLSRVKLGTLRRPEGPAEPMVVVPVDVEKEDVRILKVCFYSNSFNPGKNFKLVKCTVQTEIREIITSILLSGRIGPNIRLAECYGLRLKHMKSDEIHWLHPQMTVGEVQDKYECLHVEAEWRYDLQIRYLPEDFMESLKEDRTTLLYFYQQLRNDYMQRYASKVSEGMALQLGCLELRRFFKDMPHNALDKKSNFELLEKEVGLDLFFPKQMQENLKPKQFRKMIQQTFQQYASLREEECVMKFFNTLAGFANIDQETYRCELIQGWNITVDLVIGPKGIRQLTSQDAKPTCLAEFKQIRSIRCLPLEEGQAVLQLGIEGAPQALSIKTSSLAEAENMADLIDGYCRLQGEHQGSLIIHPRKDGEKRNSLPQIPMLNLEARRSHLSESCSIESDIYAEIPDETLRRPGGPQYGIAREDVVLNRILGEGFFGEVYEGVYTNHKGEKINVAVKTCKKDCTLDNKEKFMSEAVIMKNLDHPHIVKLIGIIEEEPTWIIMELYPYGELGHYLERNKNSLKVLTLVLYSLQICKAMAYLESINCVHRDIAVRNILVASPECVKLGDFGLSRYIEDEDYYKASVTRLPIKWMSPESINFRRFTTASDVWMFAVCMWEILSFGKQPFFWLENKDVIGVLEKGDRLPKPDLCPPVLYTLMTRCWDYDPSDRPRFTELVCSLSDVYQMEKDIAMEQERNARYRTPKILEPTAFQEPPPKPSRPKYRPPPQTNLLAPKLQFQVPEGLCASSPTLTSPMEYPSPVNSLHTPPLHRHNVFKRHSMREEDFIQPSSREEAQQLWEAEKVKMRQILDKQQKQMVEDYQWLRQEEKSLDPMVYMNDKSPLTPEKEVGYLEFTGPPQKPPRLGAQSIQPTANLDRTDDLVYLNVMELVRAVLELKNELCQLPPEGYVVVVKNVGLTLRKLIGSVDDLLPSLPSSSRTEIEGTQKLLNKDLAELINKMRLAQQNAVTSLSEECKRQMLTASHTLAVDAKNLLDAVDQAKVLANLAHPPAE
PostGolgi yeast = growth inhibition of a yeast mutant, post-Golgi transport screen; inhibition, % at 10 µM; post-Golgi transport phenotypic cell assay; AID 739; 98,000 tested, 0.9% active;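 further: yeast cells grown in 1536-well plates; yeast grown about 18 h at 30C before absorbance read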
PostGolgi ctrl = yeast control strain growth, post-Golgi counter-screen. efflux-deficient yeast background strain, growth absorbance A615, 16 h. inhibition, % at 10 µM. 98,000 tested, 5% active. AID 738
* marks the source's active call; other numbers are inactive results. Unless noted, no stated cut-off is given here; in the data, active means inhibition above about 30%; inactive means the rest.

Results for O=C(CCn1c(=O)[nH]c2ccsc2c1=O)N(CCc1ccccc1)Cc1ccccc1 ?
Ecoli WT expand: -5.0; Cav32 inh: -4.35*; PTK2B oligo ant: -1.03; PostGolgi yeast: 6.0; PostGolgi ctrl: 13.7

Results for COC(=O)NNC(=O)c1ccccc1C ?
Ecoli WT expand: -3.0; Cav32 inh: -0.57; PTK2B oligo ant: 0.69; PostGolgi yeast: -3.9; PostGolgi ctrl: 4.7

What do the screens show for `CCCOc1ccc(-c2nnn(CC(=O)c3c[nH]c4ccccc34)n2)cc1`?
Ecoli WT expand: -11.0; Cav32 inh: -0.059; PTK2B oligo ant: -0.26; PostGolgi yeast: 15.4; PostGolgi ctrl: 9.4

How did O=C1N[C@@H](Cc2ccccc2)C(=O)N2[C@@H]1C[C@@]1(Br)c3ccccc3N(S(=O)(=O)c3ccccc3)[C@@H]21 do in these assays?
Cav32 inh: -1.32

What do the screens show for `Cc1ccc(N2C(=O)c3ccccc3C2Nc2ccccc2)nc1` (stereo not drawn)?
Ecoli WT expand: 2.0; Cav32 inh: -0.227; PostGolgi yeast: 1.8; PostGolgi ctrl: 14.1

How did O=C(c1c(F)cccc1F)N1CCN(c2ncccn2)CC1 do in these assays?
Ecoli WT expand: 9.0; Cav32 inh: -0.671; PTK2B oligo ant: 2.36; PostGolgi yeast: 11.5; PostGolgi ctrl: 3.5

How did c1ccc(COc2ccc(Nc3ncnc4nc[nH]c34)cc2)cc1 do in these assays?
Ecoli WT expand: -5.0; Ecoli tolC: 3.3; Cav32 inh: 0.445; PostGolgi yeast: -1.2; PostGolgi ctrl: 69.9*

What do the screens show for `CC1C(=O)N(c2ccc(S(=O)(=O)N(C)C)cc2)C1(/C=C/c1ccccc1)C(=O)NC1CCCC1` (stereo not drawn)?
PTK2B oligo ant: -1.05

How did Cc1nn2c(-n3ccnc3)c3c(nc2c1-c1ccccc1)CCC3 do in these assays?
Ecoli WT expand: 1.0; Ecoli tolC: -9.6; Cav32 inh: 0.596; PTK2B oligo ant: -0.67; PostGolgi yeast: 74.2*; PostGolgi ctrl: 81.3*

How did CCCCOc1ccccc1NC(=O)Cn1c(-c2nonc2N)nc2ccccc21 do in these assays?
Ecoli WT expand: -9.0; Ecoli tolC: -4.0; Cav32 inh: -4.24*; PTK2B oligo ant: 1.06; PostGolgi yeast: -9.9; PostGolgi ctrl: 9.3

How did COc1ccc(C2C(C(=O)OCC3CCCO3)=C(C)NC3=C2C(=O)CC(c2ccco2)C3)cc1O (stereo not drawn) do in these assays?
Ecoli WT expand: -4.0; Cav32 inh: 0.0273; PTK2B oligo ant: -0.51; PostGolgi yeast: -19.4; PostGolgi ctrl: 19.6

Results for CN(C)S(=O)(=O)c1ccc(C(=O)Nc2ccccn2)cc1 ?
Ecoli WT expand: 1.0; Ecoli tolC: -12.5; Cav32 inh: -0.966; PTK2B oligo ant: 0.52; PostGolgi yeast: 8.1; PostGolgi ctrl: 5.0

Results for Cn1cccc1/C=N/n1c(-c2ccccc2)n[nH]c1=S ?
Ecoli WT expand: -10.0; Cav32 inh: 0.316; PTK2B oligo ant: 0.27; PostGolgi yeast: 3.5; PostGolgi ctrl: 8.1

What do the screens show for `Cc1nc2ncnn2c(N2CCN(C(c3ccccc3)c3ccccc3)CC2)c1C`?
Ecoli WT expand: 6.0; Ecoli tolC: 61.9*; Cav32 inh: -4.26; PTK2B oligo ant: -1.29; PostGolgi yeast: 16.0; PostGolgi ctrl: 28.3

How did c1ccc(-c2oc3ncnc(NCCCN4CCOCC4)c3c2-c2ccccc2)cc1 do in these assays?
Ecoli WT expand: 11.0; Ecoli tolC: 28.8; Cav32 inh: 0.0441; PTK2B oligo ant: -1.5; PostGolgi yeast: 14.6; PostGolgi ctrl: 66.9*

Results for COc1ccc(N/N=C(\C=N\O)C(=O)c2ccc(OC)cc2)cc1 ?
Ecoli WT expand: -5.0; Cav32 inh: -0.49; PTK2B oligo ant: -1.32; PostGolgi yeast: 8.3; PostGolgi ctrl: 34.8*

What do the screens show for `CCSc1nccc(-c2nn(-c3ccc(C)cc3)ccc2=O)n1`?
Ecoli WT expand: -7.0; Cav32 inh: -0.464; PTK2B oligo ant: -0.06; PostGolgi yeast: -4.8; PostGolgi ctrl: 15.4

Results for CCC(C)Nc1nc(OC)nc(N(C)C#N)n1 (stereo not drawn) ?
Ecoli WT expand: -5.0; Ecoli tolC: 8.4; Cav32 inh: -0.878; PTK2B oligo ant: 0.5; PostGolgi yeast: -3.1; PostGolgi ctrl: 28.3

Results for CCOc1ccc(-n2cc(C(=O)Nc3cccc(C)n3)c3cc(OC)c(OC)cc3c2=O)cc1 ?
Ecoli tolC: 39.7; Cav32 inh: -0.0171; PTK2B oligo ant: 1.39

What do the screens show for `COc1ccccc1C1SCCN1S(=O)(=O)c1cccc(C(F)(F)F)c1` (stereo not drawn)?
Ecoli WT expand: -18.0; Ecoli tolC: 63.3*; Cav32 inh: -2.87; PTK2B oligo ant: -2.06; PostGolgi yeast: -3.5; PostGolgi ctrl: -3.0

What do the screens show for `C=CCn1c(SC(C)CC)nc(O)cc1=O` (stereo not drawn)?
Ecoli WT expand: -7.0; Cav32 inh: -0.000947; PTK2B oligo ant: -4.5*; PostGolgi yeast: -1.1; PostGolgi ctrl: 0.4

How did O=c1c2cccnc2[nH]c(=S)n1CCCN1CCN(c2ccc(F)cc2)CC1 do in these assays?
Ecoli WT expand: -13.0; Ecoli tolC: 2.3; Cav32 inh: 0.805; PTK2B oligo ant: 0.27; PostGolgi yeast: 13.6; PostGolgi ctrl: 41.7*

Results for O=C(N/C(=C\c1cccnc1)C(=O)N1CCOCC1)c1cccc(Br)c1 ?
Ecoli WT expand: 2.0; Cav32 inh: 0.181; PTK2B oligo ant: 0.84; PostGolgi yeast: 4.5; PostGolgi ctrl: 2.4

How did Cc1cc2n(n1)C(c1cn(-c3ccccc3)nc1C)Nc1c(C)cccc1-2 (stereo not drawn) do in these assays?
Cav32 inh: -2.47; PTK2B oligo ant: 0.72

Results for CC(=O)C(N=Nc1ccccc1)(Sc1nnc(-c2ccccc2)n1-c1ccccc1)C(=O)Nc1ccccc1 (stereo not drawn) ?
Ecoli WT expand: -8.0; Cav32 inh: -6.67*; PTK2B oligo ant: -0.79; PostGolgi yeast: 9.3; PostGolgi ctrl: 0.6

What do the screens show for `O=C(CSc1nnc(CNc2ccc(F)cc2)o1)OC1CCCCC1`?
Ecoli WT expand: 0.0; Cav32 inh: -0.553; PTK2B oligo ant: 0.14; PostGolgi yeast: -3.3; PostGolgi ctrl: 5.9

What do the screens show for `COc1ccc(N2CCN(c3oc(-c4ccco4)nc3C#N)CC2)cc1`?
Ecoli WT expand: 8.0; Ecoli tolC: 33.8; Cav32 inh: -0.442; PTK2B oligo ant: -0.47; PostGolgi yeast: 31.6*; PostGolgi ctrl: -3.3

What do the screens show for `C=C1CSc2nc3ccccc3c(=O)n21`?
Ecoli WT expand: 7.0; Cav32 inh: 1.03; PTK2B oligo ant: 0.65; PostGolgi yeast: -4.0; PostGolgi ctrl: 23.6

How did COc1cccc(Cn2c(Oc3cccc(C)c3)nc3c2c(=O)n(C)c(=O)n3C)c1 do in these assays?
Ecoli WT expand: -25.0; Ecoli tolC: 83.7*; PTK2B oligo ant: -1.83; PostGolgi yeast: 8.6; PostGolgi ctrl: 29.7

Results for COc1ccc(Cn2cnc3c([N+](=O)[O-])c(C)c(C)cc32)cc1 ?
Ecoli WT expand: -2.0; Cav32 inh: -6.18*; PTK2B oligo ant: -0.47; PostGolgi yeast: -0.7; PostGolgi ctrl: 11.5

What do the screens show for `O=C1c2ccccc2C(Nc2ccc3c(c2)OCCO3)N1c1ccccn1` (stereo not drawn)?
Ecoli WT expand: -12.0; Ecoli tolC: 12.7; Cav32 inh: -0.727; PostGolgi yeast: -1.3; PostGolgi ctrl: 12.4

How did O=S(=O)(Nc1ccccc1)c1ccc(F)cc1 do in these assays?
Ecoli WT expand: 0.0; Cav32 inh: 0.729; PTK2B oligo ant: -0.92; PostGolgi yeast: 1.6; PostGolgi ctrl: 4.4
